Experimental data collected from several papers.
Protocols differ between the studies behind these lines.
BRAF: Serine/threonine-protein kinase B-raf (BRAF, Homo sapiens, UniProt P15056)
BRAF V600E: Serine/threonine-protein kinase B-raf (BRAF, Homo sapiens, UniProt P15056, V600E)

SMILES	target	assay	setting	remaining binding [%]
N#Cc1ccccc1CSc1nnc2c(n1)[nH]c1ccccc12	BRAF	binding, competition with immobilised ligand	10 µM	94
C[C@@H]1CN(c2ccc3ncc(-c4ccc5[nH]nc(C6CC6)c5c4)n3n2)C[C@H](C)O1	BRAF	binding, competition with immobilised ligand	0.5 µM	100
COc1ccc2cc(OCC3(C(=O)O)CN(C(=O)c4ccc(F)cc4)C3)ccc2c1	BRAF V600E	cell-free assay, competition with immobilised ligand	1 µM	100
CNC(=O)[C@@H]1CC[C@@H](n2c(-c3ccc4cnccc4c3)nc3ccc(C(=O)NCc4cccc(C(N)=O)c4)cc32)C1	BRAF	binding, competition with immobilised ligand	1 µM	100
C[C@@H]1CN(c2cc(-c3n[nH]c4ccc(OC5(C)CC5)cc34)ncn2)C[C@H](C)O1	BRAF V600E	cell-free assay, competition with immobilised ligand	0.1 µM	89
CN(c1nccc(-c2cnn3ncccc23)n1)C1CC1	BRAF V600E	binding	1 µM	100
COc1ncc2cc3ccccc3nc2c1C#N	BRAF	cell-free assay, competition with immobilised ligand	5 µM	100
CN(CCCC(F)(F)F)c1nccc(-c2cnn3ncccc23)n1	BRAF	binding	1 µM	100
FC(F)(F)Oc1cccc(-c2cnc3ccc(-c4ccncc4)nn23)c1	BRAF	cell-free assay, competition with immobilised ligand	5 µM	32
C[C@@H](c1ccc(-n2cnc3c(N)ncnc32)cc1)N1CCc2nn(C)c(Cc3ccccc3)c2C1=O	BRAF V600E	binding, competition with immobilised ligand	0.1 µM	76
O=C(c1ccc(Nc2nccc(-c3cc4ccccc4s3)n2)cc1)N1CCC(N2CCCC2)CC1	BRAF V600E	binding, competition with immobilised ligand	1 µM	21
O=C(NCC1CCOCC1)c1n[nH]cc1NC(=O)c1c(F)cccc1F	BRAF V600E	binding, competition with immobilised ligand	1 µM	100
N[C@H]1CCN(c2nccc(-c3cnn4ncccc34)n2)C1	BRAF	binding	1 µM	84
CCN1CCN(Cc2ccc(C(=O)Nc3ccc(C)c(Oc4ccc5c(c4)CC(=O)N5)c3)cc2C(F)(F)F)CC1	BRAF	binding, competition with immobilised ligand	1 µM	64
C=CC(=O)N1CCC(C(=O)NCC(=O)N2CCN(c3nc(-c4cnc(N)nc4C(F)F)nc(N4CCOCC4)n3)CC2)CC1	BRAF V600E	binding, competition with immobilised ligand	1 µM	89
O=C(NCCCN1CCOCC1)c1ccc(Nc2ncc(Cl)c(-c3ccc(Cl)s3)n2)cc1	BRAF V600E	binding, competition with immobilised ligand	1 µM	92
Cc1nc(Cc2cccc(C(F)(F)F)c2)sc1-c1ccc(C(N)=O)nc1	BRAF	cell-free assay, competition with immobilised ligand	1 µM	73
O=C(c1ccc(Nc2ncc(Cl)c(-c3ccc(Cl)s3)n2)cc1)N1CCC(N2CCCC2)CC1	BRAF V600E	binding, competition with immobilised ligand	1 µM	37

SMILES	target	assay	setting	remaining binding [%]
C[C@H]1CCN(c2nccc(-c3cnn4ncccc34)n2)C1	BRAF V600E	binding	1 µM	93
CN1CCN(c2ccc(Nc3nccc(-c4cccc([N+](=O)[O-])c4)n3)cc2C(F)(F)F)CC1	BRAF V600E	binding	10 µM	3.8
O=C(NCCCN1CCOCC1)c1ccc(Nc2nccc(-c3cc4ccccc4s3)n2)cc1	BRAF	binding, competition with immobilised ligand	1 µM	77
O=C(Nc1c[nH]nc1C(=O)NC1CCNCC1)c1cc(F)cc(F)c1	BRAF	binding, competition with immobilised ligand	1 µM	100
Cc1cc(-n2nc(Cc3cc(F)cc(C(F)(F)F)c3)nc2C)ccc1C(N)=O	BRAF	cell-free assay, competition with immobilised ligand	1 µM	86
c1cnn2ncc(-c3ccnc(N4CCC45COC5)n3)c2c1	BRAF V600E	binding	1 µM	63
Cc1nccc(COC(=O)N2C[C@@H]3[C@@H](CNC(=O)c4ccc5[nH]nnc5c4)[C@@H]3C2)n1	BRAF V600E	cell-free assay, competition with immobilised ligand	1 µM	100
Cc1cnn2ncc(-c3ccnc(N(C)C)n3)c2c1	BRAF	binding	1 µM	82
Cc1c(NC(=O)c2cc(C(N)=O)nc3cc(F)ccc23)c(C(F)(F)F)nn1Cc1ccc(C#N)cc1	BRAF V600E	cell-free assay, competition with immobilised ligand	1 µM	90
COc1ccnn2ncc(-c3ccnc(N(C)C)n3)c12	BRAF	binding	1 µM	48
COc1cc(-c2cn(C3CCc4ccccc4N(CC(F)(F)F)C3=O)nn2)ccc1-n1ccc(C)n1 (stereo not drawn)	BRAF	cell-free assay, competition with immobilised ligand	1 µM	100
O=C(c1ccc(Nc2ncc(Cl)c(-c3cc4ccccc4s3)n2)cc1)N1CCC(N2CCCC2)CC1	BRAF	binding, competition with immobilised ligand	1 µM	64
CN(C)C(=O)Cn1cc(-c2nc(C3(c4ccc(-c5cnc(N)nc5)cc4)CC3)no2)cn1	BRAF	cell-free assay, competition with immobilised ligand	1 µM	88
COc1cnc(Nc2cccc(S(N)(=O)=O)c2)nc1N1CCN(c2ccccc2)C(=O)C1	BRAF V600E	binding, competition with immobilised ligand	1 µM	84
CN(C)c1nccc(-c2cnn3ncccc23)n1	BRAF	binding	1 µM	74
c1cncc(-c2cccc(Nc3nccc(NC4CCCCC4)n3)c2)c1	BRAF	binding, competition with immobilised ligand	10 µM	69
Cc1cnc(Nc2ccc(C(=O)N3CCC(N4CCCC4)CC3)cc2)nc1-c1cc2ccccc2s1	BRAF	binding, competition with immobilised ligand	1 µM	46
Nc1ncc2c(n1)-c1c([nH]c3ccc(C#CC4CC4)cc13)CCCC2	BRAF V600E	binding, competition with immobilised ligand	1 µM	88
